Peptide text beside a SMILES is read from it.
Assays:
[1] = Selectivity is the ratio of inhibitory concentrations at alpha4-beta1 integrin to alpha4-beta7 integrin
Integrin alpha-4/beta-7 = target: T1, Integrin alpha-4/beta-7 (Homo sapiens, UniProt P13612+P26010); experiment: Ability to block the alpha4-beta7 integrin-MAdCAM-1 binding interaction using a protein ELISA format; assay type: protein-complex assay
T1 sequence (P13612 whole entry): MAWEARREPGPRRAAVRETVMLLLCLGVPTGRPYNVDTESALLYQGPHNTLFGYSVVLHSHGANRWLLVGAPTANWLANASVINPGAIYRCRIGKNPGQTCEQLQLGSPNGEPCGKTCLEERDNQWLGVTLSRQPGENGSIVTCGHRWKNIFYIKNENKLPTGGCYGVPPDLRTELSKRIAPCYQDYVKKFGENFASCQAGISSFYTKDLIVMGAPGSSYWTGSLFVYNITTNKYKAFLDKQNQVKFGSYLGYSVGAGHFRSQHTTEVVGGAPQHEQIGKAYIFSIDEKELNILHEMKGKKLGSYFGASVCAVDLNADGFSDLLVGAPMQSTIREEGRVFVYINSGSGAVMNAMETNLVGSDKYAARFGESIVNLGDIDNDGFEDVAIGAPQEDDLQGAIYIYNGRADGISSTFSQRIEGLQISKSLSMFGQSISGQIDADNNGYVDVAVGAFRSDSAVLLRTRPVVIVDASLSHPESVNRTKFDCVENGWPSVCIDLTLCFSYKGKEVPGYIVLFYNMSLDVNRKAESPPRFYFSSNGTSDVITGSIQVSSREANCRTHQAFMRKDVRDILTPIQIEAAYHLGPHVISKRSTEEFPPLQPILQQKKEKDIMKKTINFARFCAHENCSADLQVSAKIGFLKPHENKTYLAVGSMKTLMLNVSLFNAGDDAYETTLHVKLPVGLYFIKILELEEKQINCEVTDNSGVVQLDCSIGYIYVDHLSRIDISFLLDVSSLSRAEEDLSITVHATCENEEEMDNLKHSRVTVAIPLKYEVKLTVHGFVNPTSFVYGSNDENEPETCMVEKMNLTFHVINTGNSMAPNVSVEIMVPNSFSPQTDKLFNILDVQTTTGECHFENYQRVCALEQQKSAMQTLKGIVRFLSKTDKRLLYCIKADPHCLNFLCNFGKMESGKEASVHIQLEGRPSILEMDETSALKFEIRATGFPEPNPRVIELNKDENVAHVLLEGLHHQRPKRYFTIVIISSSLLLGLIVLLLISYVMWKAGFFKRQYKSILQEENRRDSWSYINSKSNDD
T1 sequence (P26010 whole entry): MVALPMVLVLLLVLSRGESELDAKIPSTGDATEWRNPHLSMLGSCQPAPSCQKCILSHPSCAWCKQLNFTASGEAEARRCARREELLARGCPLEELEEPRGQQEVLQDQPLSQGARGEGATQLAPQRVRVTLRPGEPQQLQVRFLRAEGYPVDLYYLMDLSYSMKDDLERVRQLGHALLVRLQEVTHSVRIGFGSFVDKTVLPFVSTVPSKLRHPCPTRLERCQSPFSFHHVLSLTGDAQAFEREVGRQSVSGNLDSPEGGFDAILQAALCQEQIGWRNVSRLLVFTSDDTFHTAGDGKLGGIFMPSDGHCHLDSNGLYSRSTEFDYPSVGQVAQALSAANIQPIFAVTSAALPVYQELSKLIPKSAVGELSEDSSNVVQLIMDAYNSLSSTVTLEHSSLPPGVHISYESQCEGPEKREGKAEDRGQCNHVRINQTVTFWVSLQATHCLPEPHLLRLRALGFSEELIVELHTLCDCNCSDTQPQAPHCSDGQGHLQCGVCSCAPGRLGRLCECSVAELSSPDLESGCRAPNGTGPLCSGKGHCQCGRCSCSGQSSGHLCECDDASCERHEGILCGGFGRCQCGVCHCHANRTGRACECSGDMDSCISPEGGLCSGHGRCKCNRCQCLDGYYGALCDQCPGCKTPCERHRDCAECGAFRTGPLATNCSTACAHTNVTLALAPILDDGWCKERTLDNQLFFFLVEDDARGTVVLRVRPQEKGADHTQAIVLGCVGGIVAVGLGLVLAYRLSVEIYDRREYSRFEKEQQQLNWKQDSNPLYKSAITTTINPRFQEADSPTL
How it was run: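 Plates coated overnight at 4 °C with anti-human α4 antibody 9F10 (2 µg/mL), blocked in Tris pH 7.5 buffer with 1 mM MnCl2, Tween-20 and 0.5% BSA, then loaded with α4β7 purified from transfected JY cells (2 µg/mL). Compounds (1 nM–200 µM final, triplicate) plus MAdCAM-1-Ig-HRP (1 µg/mL), 2 h room temperature. TMB read at 450 nm; IC50 at half-maximal absorbance.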

Integrin alpha-4/beta-1 = Integrin alpha-4/beta-1 (Homo sapiens, UniProt P05556+P13612); experiment: Inhibitory concentration affording 50% inhibition of alpha4-beta1 integrin binding to VCAM-1, using ELISA assay.; assay type: protein-complex assay
How it was run: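 α4β1 extracted from Ramos cell membranes (lectin chromatography, gel filtration in 1% octylglucoside), with 1 mM MnCl2 throughout. Wells coated with 4 µg/mL recombinant soluble human VCAM-1 (5 N-terminal Ig domains, from CHO cells) and blocked with 1% BSA. Inhibitor and receptor 2 h at 37 °C in Tris pH 7.4. Bound receptor detected with anti-β1 mAb 2D4.6, then HRP anti-mouse and TMB at 450 nm. IC50 at half-maximal absorbance.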

Chain of Integrin alpha-4/beta-1 (P05556 whole entry, one chain of several, the tested form may be a part): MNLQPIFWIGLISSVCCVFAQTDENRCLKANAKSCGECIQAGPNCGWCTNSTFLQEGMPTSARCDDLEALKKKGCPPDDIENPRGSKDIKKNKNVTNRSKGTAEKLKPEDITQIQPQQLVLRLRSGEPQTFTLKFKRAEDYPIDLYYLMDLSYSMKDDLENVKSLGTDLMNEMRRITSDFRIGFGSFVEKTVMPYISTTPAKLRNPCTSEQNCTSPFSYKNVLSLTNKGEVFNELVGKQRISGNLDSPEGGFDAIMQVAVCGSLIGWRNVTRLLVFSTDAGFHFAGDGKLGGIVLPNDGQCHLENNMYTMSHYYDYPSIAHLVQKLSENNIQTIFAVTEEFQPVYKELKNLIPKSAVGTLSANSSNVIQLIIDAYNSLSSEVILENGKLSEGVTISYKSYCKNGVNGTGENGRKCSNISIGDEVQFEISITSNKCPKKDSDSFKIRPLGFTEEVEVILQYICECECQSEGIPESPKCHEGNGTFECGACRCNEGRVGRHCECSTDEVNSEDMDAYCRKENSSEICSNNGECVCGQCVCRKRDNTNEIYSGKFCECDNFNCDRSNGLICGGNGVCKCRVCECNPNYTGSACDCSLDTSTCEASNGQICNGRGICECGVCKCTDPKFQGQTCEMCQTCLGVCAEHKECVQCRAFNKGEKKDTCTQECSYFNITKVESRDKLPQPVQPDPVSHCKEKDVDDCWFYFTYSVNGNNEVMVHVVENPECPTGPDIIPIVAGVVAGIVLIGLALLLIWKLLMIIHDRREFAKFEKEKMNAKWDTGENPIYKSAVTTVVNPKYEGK

Row | Compound | Ratio [1] | IC50 (Integrin alpha-4/beta-7) [nM] | IC50 (Integrin alpha-4/beta-1) [nM]
1 | C[C@@H](O)[C@@H]1NC(=O)[C@@H](CC(=O)O)NC(=O)[C@H](CO)NC(=O)[C@@H](CCCN=C(N)N)NC(=O)[C@H](N)CSSC[C@H](C(N)=O)NC(=O)[C@H]2CCCN2C1=O | 0.9 | – | –
2 | CC(C)C[C@H]1NC(=O)[C@H]([C@@H](C)O)NC(=O)[C@@H](CC(=O)O)NC(=O)[C@H](CO)NC(=O)[C@@H](CCCN=C(N)N)NC(=O)[C@H](N)CSSC[C@H](C(N)=O)NC1=O | 35 | – | –
3 | CC(C)C[C@H]1NC(=O)[C@H]([C@@H](C)O)NC(=O)[C@@H](CC(=O)O)NC(=O)[C@H](CO)NC(=O)[C@@H](CCCN=C(N)N)NC(=O)[C@H](N)CSSC[C@H](C(=O)O)NC1=O | 3.1 | – | –
4 | CC(C)C[C@@H]1NC(=O)[C@@H](CCCN=C(N)N)NC(=O)[C@H](N)CSSC[C@H](C(N)=O)NC(=O)[C@@H](CC(C)C)NC(=O)[C@H]([C@@H](C)O)NC(=O)[C@@H](CC(=O)O)NC1=O | 0.42 | – | –
5 | CC(C)C[C@H]1NC(=O)[C@H]([C@@H](C)O)NC(=O)[C@@H](CC(=O)O)NC(=O)[C@H](CO)NC(=O)[C@@H](Cc2c[nH]c3ccccc23)NC(=O)[C@H](N)CSSC[C@H](C(N)=O)NC1=O | 0.37 | – | –
6 | CC(C)C[C@H]1NC(=O)[C@H]([C@@H](C)O)NC(=O)[C@@H](CC(=O)O)NC(=O)[C@H](CO)NC(=O)[C@@H](Cc2ccc(O)cc2)NC(=O)[C@H](N)CSSC[C@H](C(N)=O)NC1=O | 0.07 | – | –
7 | CC(C)C[C@H]1NC(=O)[C@H]([C@@H](C)O)NC(=O)[C@@H](CC(=O)O)NC(=O)[C@H](CO)NC(=O)[C@@H](Cc2c[nH]cn2)NC(=O)[C@H](N)CSSC[C@H](C(N)=O)NC1=O | 2.8 | – | –
8 | CC(C)C[C@H]1NC(=O)[C@H]([C@@H](C)O)NC(=O)[C@@H](CC(=O)O)NC(=O)[C@H]([C@@H](C)O)NC(=O)[C@@H](CCCN=C(N)N)NC(=O)[C@H](N)CSSC[C@H](C(N)=O)NC1=O | 3.5 | – | –
9 | CC[C@H](C)[C@@H]1NC(=O)[C@@H](CCCN=C(N)N)NC(=O)[C@H](N)CSSC[C@H](C(N)=O)NC(=O)[C@@H](CC(C)C)NC(=O)[C@H]([C@@H](C)O)NC(=O)[C@@H](CC(=O)O)NC1=O | 0.06 | – | –
10 | CSCC[C@@H]1NC(=O)[C@@H](CCCN=C(N)N)NC(=O)[C@H](N)CSSC[C@H](C(N)=O)NC(=O)[C@@H](CC(C)C)NC(=O)[C@H]([C@@H](C)O)NC(=O)[C@@H](CC(=O)O)NC1=O | 1.5 | – | –
11 | CC(C)C[C@H]1NC(=O)[C@H]([C@@H](C)O)NC(=O)[C@@H](CC(=O)O)NC(=O)[C@H](CO)NC(=O)[C@@H](CCCCN)NC(=O)[C@H](N)CSSC[C@H](C(N)=O)NC1=O | 6 | – | –
12 | CC(C)C[C@H]1NC(=O)[C@H]([C@@H](C)O)NC(=O)[C@@H](CCC(=O)O)NC(=O)[C@H](CO)NC(=O)[C@@H](CCCN=C(N)N)NC(=O)[C@H](N)CSSC[C@H](C(N)=O)NC1=O | 0.1 | – | –
13 | CC(C)C[C@@H]1NC(=O)[C@H]([C@@H](C)O)NC(=O)[C@H](CC(N)=O)NC(=O)[C@H](CO)NC(=O)[C@H](CCCNC(=N)N)NC(=O)[C@@H](N)CSSC[C@@H](C(N)=O)NC1=O | – | 175000 | 88000
14 | CC(C)C[C@@H]1NC(=O)[C@H]([C@@H](C)O)NC(=O)[C@H](CC(=O)O)NC(=O)[C@H](CO)NC(=O)[C@H](C)NC(=O)[C@@H](N)CSSC[C@@H](C(N)=O)NC1=O (HELM PEPTIDE1{C.A.S.D.T.L.C.[am]}$PEPTIDE1,PEPTIDE1,1:R3-7:R3$$$V2.0) | – | 1100 | 2800
15 | CC(C)C[C@@H]1NC(=O)[C@H](C)NC(=O)[C@H](CC(=O)O)NC(=O)[C@H](CO)NC(=O)[C@H](CCCN=C(N)N)NC(=O)[C@@H](N)CSSC[C@@H](C(N)=O)NC1=O (HELM PEPTIDE1{C.R.S.D.A.L.C.[am]}$PEPTIDE1,PEPTIDE1,1:R3-7:R3$$$V2.0) | – | 10000 | 60000
16 | CSCC[C@@H]1NC(=O)[C@H](CCCN=C(N)N)NC(=O)[C@@H](N)CSSC[C@@H](C(N)=O)NC(=O)[C@H](CC(C)C)NC(=O)[C@H]([C@@H](C)O)NC(=O)[C@H](CC(=O)O)NC1=O | – | 2200 | 3200
17 | CC(C)C[C@@H]1NC(=O)[C@H](C(C)C)NC(=O)[C@H](CC(=O)O)NC(=O)[C@H](CO)NC(=O)[C@H](CCCN=C(N)N)NC(=O)[C@@H](N)CSSC[C@@H](C(N)=O)NC1=O | – | 840 | 13000
18 | CC(C)C[C@@H]1NC(=O)[C@H]([C@@H](C)O)NC(=O)[C@H](CC(=O)O)NC(=O)[C@H](CO)NC(=O)[C@H](CCCNC(=N)N)NC(=O)[C@@H](NC(=O)[C@@H](N)CC(=O)O)CSSC[C@@H](C(N)=O)NC1=O (HELM PEPTIDE1{D.C.R.S.D.T.L.C.[am]}$PEPTIDE1,PEPTIDE1,2:R3-8:R3$$$V2.0) | – | 520 | 8600
19 | CC(C)C[C@@H]1NC(=O)[C@H](CCCN=C(N)N)NC(=O)[C@@H](N)CSSC[C@@H](C(N)=O)NC(=O)[C@H](CC(C)C)NC(=O)[C@H]([C@@H](C)O)NC(=O)[C@H](CC(=O)O)NC1=O | – | 1900 | 800
20 | CC(C)C[C@@H]1NC(=O)[C@H]([C@@H](C)O)NC(=O)[C@H](CC(=O)O)NC(=O)[C@H](CO)NC(=O)[C@H](Cc2c[nH]c3ccccc23)NC(=O)[C@@H](N)CSSC[C@@H](C(N)=O)NC1=O | – | 430 | 160
21 | CSCC[C@H](N)C(=O)N[C@@H](CC(=O)O)C(=O)N[C@H]1CSSC[C@@H](C(=O)NCC(=O)N[C@@H](CCC(=O)O)C(N)=O)NC(=O)[C@H](CC(C)C)NC(=O)[C@H]([C@@H](C)O)NC(=O)[C@H](CC(=O)O)NC(=O)[C@H](CO)NC(=O)[C@H](CCCNC(=N)N)NC1=O (HELM PEPTIDE1{M.D.C.R.S.D.T.L.C.G.E.[am]}$PEPTIDE1,PEPTIDE1,3:R3-9:R3$$$V2.0) | – | 190 | 4200
22 | CC[C@H](C)[C@@H]1NC(=O)[C@H]([C@@H](C)O)NC(=O)[C@H](CC(=O)O)NC(=O)[C@H](CO)NC(=O)[C@H](CCCNC(=N)N)NC(=O)[C@@H](N)CSSC[C@@H](C(N)=O)NC1=O | – | 1800 | 25000
23 | C[C@@H](O)[C@@H]1NC(=O)[C@H](CC(=O)O)NC(=O)[C@H](CO)NC(=O)[C@H](CCCN=C(N)N)NC(=O)[C@@H](N)CSSC[C@@H](C(N)=O)NC(=O)CNC1=O | – | 11000 | > 100000
24 | CC(C)C[C@@H]1NC(=O)[C@H]([C@@H](C)O)NC(=O)[C@H](CCC(N)=O)NC(=O)[C@H](CO)NC(=O)[C@H](CCCNC(=N)N)NC(=O)[C@@H](N)CSSC[C@@H](C(N)=O)NC1=O (HELM PEPTIDE1{C.R.S.Q.T.L.C.[am]}$PEPTIDE1,PEPTIDE1,1:R3-7:R3$$$V2.0) | – | > 100000 | > 100000
25 | CC(C)C[C@@H]1NC(=O)[C@H]([C@@H](C)O)NC(=O)[C@H](CC(=O)O)NC(=O)[C@H](CO)NC(=O)[C@H](Cc2cnc[nH]2)NC(=O)[C@@H](N)CSSC[C@@H](C(N)=O)NC1=O | – | 390 | 1100

From ChEMBL document CHEMBL1135530, “Selective alpha4beta7 integrin antagonists and their potential as antiinflammatory agents” (J Med Chem, 2002)
